Experimental data from different studies.
Protocols differ between the studies behind these lines.
Organism: Candida albicans
Read-out: microbial growth
Method: broth dilution

Compound	strain	time	MIC
C=CC(=O)ON=C1C=CC(=C(C#N)c2ccccc2)C=C1	ATCC10231	48 h	2 µg/mL
OC(Cn1cncn1)(Cn1cncn1)c1ccc(F)cc1F	ATCC90028	48 h	8 µg/mL
C/C(=N\C(=N)/N=C(\C)c1c(O)c2ccccc2oc1=O)c1c(O)c2ccccc2oc1=O		48 h	31.2 µg/mL
OC(Cn1cncn1)(Cn1cncn1)c1ccc(F)cc1F	8	24 h	1 µg/mL
O=C1/C(=C/c2ccc3ccccc3c2O)NC(=S)N1c1ccccc1	ATCC10 ATCC10231		20 µg/mL
Nc1nn2c(-c3ccc(Cl)cc3Cl)cc(-c3ccc(OCc4ccccc4)cc3)nc2c1N=Nc1ccc(F)cc1	ATCC10231		62.5 µg/mL
COc1ccc(N2N=C(C(C)=O)SC2=C(C#N)C(=O)c2ccc(Nc3cnccn3)cc2)cc1	ATCC10231		25 µg/mL
N#CC(=C1C=CC(=NOC(=O)OCc2ccccc2)C=C1)c1ccccc1	ATCC10231	48 h	256 µg/mL
OC(Cn1cncn1)(Cn1cncn1)c1ccc(F)cc1F	CGMCC2	48 h	4 µM
Cc1ccc(N=Nc2c(N)nn3c(-c4ccc(C)cc4)cc(-c4ccc(OCc5ccccc5)cc4)nc23)cc1	ATCC10231		31.3 µg/mL
C[C@@H]1[C@H](O)[C@@H](C)/C=C/C=C/C=C/C=C/C=C/C=C/C=C/[C@H](O[C@@H]2O[C@H](C)[C@@H](O)[C@H](N)[C@@H]2O)C[C@@H]2O[C@](O)(C[C@@H](O)C[C@@H](O)[C@H](O)CC[C@@H](O)C[C@@H](O)CC(=O)O[C@H]1C)C[C@H](O)[C@H]2C(=O)O	17546	48 h	< 0.25 µM
N#CC(C#N)=C1SC(C(=O)c2ccc(Nc3cnccn3)cc2)=NN1c1ccccc1	ATCC10231		100 µg/mL
CC(=O)N1CCN(c2ccc(OCC3COC(Cn4ccnc4)(c4ccc(Cl)cc4Cl)O3)cc2)CC1 (centres unmarked)	14936	48 h	2 µM
C/C(=N\C1CCCCC1/N=C(\C)c1c(O)c2ccccc2oc1=O)c1c(O)c2ccccc2oc1=O (centres unmarked)		48 h	31.2 µg/mL
